Source: ChEMBL document CHEMBL1144537, “Synthesis of a non-cationic, water-soluble perylenetetracarboxylic diimide and its interactions with G-quadruplex-forming DNA” (Bioorg Med Chem, 2007)
Active and inactive are the calls of the source. No cut-off for these calls is given here.

Key:
[1] = Binding affinity to 32 base containing human telomeric repeat G-rich ssDNA by fluorescence quenching assay
How it was run: (§1)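 Ligand held at fixed 34–168 nM in 10 mM Tris–HCl (pH 8.0) with 100 mM KCl and 1 mM EDTA, then titrated with G-rich strand, C-rich complement, or duplex made by mixing both. Each addition mixed 2 min at 25 °C. Excitation 450 nm; quenching at 545 nm read. Kd fitted by nonlinear least squares to non-interacting-site mass-action model; triplicate titrations, mean ± SD.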

[2] = Binding affinity to 32 base containing complementary human telomeric repeat C-rich ssDNA by fluorescence quenching assay; how it was run: as §1
[3] = Binding affinity to double stranded human telomeric repeat by fluorescence quenching assay; how it was run: as §1
[4] = Binding affinity to human nuclease hypersensitive region of c-MYC gene NHE-27 by fluorescence quenching assay; how it was run: as §1
[5] = Binding affinity to complementary nuclease hypersensitive region of c-MYC gene NHE-27 by fluorescence quenching assay; parameters: species or system Homo sapiens; how it was run: as §1
[6] = Binding affinity to human double stranded nuclease hypersensitive region of c-MYC gene NHE-27 by fluorescence quenching assay; how it was run: as §1
[7] = species on record: Homo sapiens; test: Induction of tetramer formation in human nuclease hypersensitive region of c-MYC gene NHE-27 G-rich ssDNA
[8] = species on record: Homo sapiens; test: Induction of tetramer formation in human telomeric repeat 2HTR G-rich ssDNA
[9] = species on record: Homo sapiens; test: Induction of dimer formation in human nuclease hypersensitive region of c-MYC gene NHE-27 G-rich ssDNA
[10] = species on record: Homo sapiens; test: Induction of dimer formation in human telomeric repeat 2HTR G-rich ssDNA

Row | Kd [5] [nM] | Structure (SMILES) | Kd [1] [nM] | Kd [2] [nM] | Kd [3] [nM] | Kd [4] [nM] | Kd [6] [nM] | Activity [7] | Activity [8] | Activity [9] | Activity [10]
1 | > 20000 | COCCOCCOCC(COCCOCCOC)N1C(=O)c2ccc3c4ccc5c6c(ccc(c7ccc(c2c37)C1=O)c64)C(=O)N(C(COCCOCCOC)COCCOCCOC)C5=O | > 20000 | > 20000 | > 20000 | 980 | 14800 | inactive | inactive | inactive | inactive
2 | – | O=C1c2ccc3c4ccc5c6c(ccc(c7ccc(c2c37)C(=O)N1CCN1CCCCC1)c64)C(=O)N(CCN1CCCCC1)C5=O | 3.4 | 10 | 30 | 5.5 | 6.6 | Active | Active | Active | Active
